Measurements of several laboratories.
Compare with care: the assays were run in different laboratories.
Target: Protein kinase C epsilon type (PRKCE, Homo sapiens, UniProt Q02156)
Sequence (Q02156 1-737, as in one of the studies): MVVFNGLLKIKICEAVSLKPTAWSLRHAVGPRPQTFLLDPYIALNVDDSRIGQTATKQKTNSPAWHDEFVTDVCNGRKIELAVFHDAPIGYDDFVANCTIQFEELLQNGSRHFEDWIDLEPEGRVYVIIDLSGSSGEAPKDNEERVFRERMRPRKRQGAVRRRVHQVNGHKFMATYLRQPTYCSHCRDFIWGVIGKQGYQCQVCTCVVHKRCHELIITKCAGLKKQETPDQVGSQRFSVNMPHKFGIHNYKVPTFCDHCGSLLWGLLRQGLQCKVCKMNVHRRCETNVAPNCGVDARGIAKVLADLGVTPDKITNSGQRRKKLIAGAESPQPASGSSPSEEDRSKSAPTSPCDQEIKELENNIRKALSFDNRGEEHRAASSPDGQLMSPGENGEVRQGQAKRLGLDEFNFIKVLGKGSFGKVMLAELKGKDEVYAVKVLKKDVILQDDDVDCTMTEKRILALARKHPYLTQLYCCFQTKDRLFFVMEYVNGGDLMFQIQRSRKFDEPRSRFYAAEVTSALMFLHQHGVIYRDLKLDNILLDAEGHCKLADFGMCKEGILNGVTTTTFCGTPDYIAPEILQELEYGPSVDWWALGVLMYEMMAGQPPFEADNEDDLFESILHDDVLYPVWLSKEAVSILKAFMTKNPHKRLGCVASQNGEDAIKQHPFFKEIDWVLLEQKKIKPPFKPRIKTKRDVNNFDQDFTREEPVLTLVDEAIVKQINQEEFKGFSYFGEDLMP

C#Cc1n[nH]c2c(-c3cn([C@@H](C)c4ccccn4)c(=O)[nH]c3=O)cc(F)cc12 — inhibition (enzyme activity, inhibitor; 0.1 µM): 4.1%
COc1cc(Nc2ncc(F)c(Nc3ccc4c(n3)NC(=O)C(C)(C)O4)n2)cc(OC)c1OC — inhibition (binding; 10 µM): 73%
Cn1cc(-c2cc(F)cc(N3CCn4c(cc5c4CCCC5)C3=O)c2CO)cc(Nc2ccc(N3CCN(C4COC4)CC3)cn2)c1=O — inhibition (enzyme activity, inhibitor; 0.1 µM): -4%
COc1ncccc1-c1cnn2ccc(N3CCN(C(=O)OC(C)C)CC3)nc12 — remaining binding (binding, competition with immobilised ligand; 1 µM): 76%
O=c1[nH]c2ccccc2n1C1CCN(Cc2ccc(-c3[nH]c4cc5ncnc5cc4nc3-c3ccccc3)cc2)CC1 — remaining signal (cell-free assay; 0.5 µM): 109%
Cn1cc(-c2cccc(N3CCc4c(sc5c4CC(C)(C)C5)C3=O)c2CO)cc(Nc2ccncn2)c1=O — inhibition (enzyme activity, inhibitor; 1 µM): 1%
CC(C)(C)c1cc(C=C(C#N)C#N)cc(Br)c1O — remaining activity (enzyme activity, inhibitor; 0.5 µM): 108%
Cn1cncc1[C@](O)(COc1ccc(C#N)cc1-c1ccc(OC(F)(F)F)cc1)c1ccc(C#N)cc1 — remaining binding (cell-free assay, competition with immobilised ligand; 1 µM): 79%
